Measured values of several laboratories.
Each line is one published result; the experiments were not run side by side.

CC(C)C[C@H](NC(=O)[C@H](Cc1ccccc1)NC(=O)c1cnccn1)B(O)O — IC50 (ASPC1; cell growth or viability, ATP luminescence): 0.023 µM
Cc1cc(Nc2ncc(Cl)c(Nc3ccccc3S(=O)(=O)C(C)C)n2)c(OC(C)C)cc1C1CCNCC1 — inhibition (KARPAS-299; cell growth or viability, MTT; 0.18519 µg/mL, 72 h): 70.5%
COc1ccc(S(=O)(=O)c2ccc(OC)c(OC)c2OC)cc1 — IC50 (tubulin polymerisation, inhibitor, absorbance; pH 6.6): > 40 µM
C[C@@H](Oc1cc(-c2cnn(C3CCNCC3)c2)cnc1N)c1c(Cl)ccc(F)c1Cl — inhibition (KARPAS-299; cell growth or viability, MTT; 5 µg/mL, 72 h): 89.8%
C#CC[C@]1(O)C[C@@H]2c3cc(OCc4cc(C)cc(C)c4)c(OCc4cc(C)cc(C)c4)cc3CCN2[C@@H](C)C1 — IC50 (ASPC1; cell growth or viability, MTT): 0.791 µM
COc1cc(Nc2nccc(-c3cnn4nc(OC)ccc34)n2)cc(C(F)(F)F)c1 — IC50 (DV-90; cell growth or viability, ATP luminescence): > 3 µM
COc1ccc([S+]([O-])c2ccccc2)c(OC)c1OC (centres unmarked) — IC50 (tubulin polymerisation, inhibitor, absorbance; pH 6.6): > 40 µM
Cc1cc(C)cc(COc2cc3c(cc2OCc2cc(C)cc(C)c2)[C@H]2C[C@](O)(Cc4cn(CCc5ccc(N)cc5)nn4)C[C@H](C)N2CC3)c1 — IC50 (ASPC1; cell growth or viability, MTT): 0.568 µM
